Bfl-1 A1 inh: inhibitors of the anti-apoptotic protein A1, read as caspase activation | MEF A1-2A-BIM cells, Caspase-Glo 3/7 luminescence, 3 h; percent of clofoctol response, vehicle zero | 0.066% of 330,000 active | caspase activation, % (test concentration not listed);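 active means over half of replicate activation scores above 10%, or exactly half above 10 with the replicate mean above 10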
T cruzi inh: blocks replication of Trypanosoma cruzi; T. cruzi beta-gal in NIH3T3, luminescence, 90 h; inhibition, % (test concentration not listed); 1.4% of 300,000 active; AID 1885;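 active means mean inhibition across valid replicates above about 55%, limit read from the data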;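 further: signal also drops with host cell toxicity which is not excluded here; higher percent means less beta-gal luminescence so fewer parasites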
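System – NIH/3T3 host cells with β-galactosidase reporter T. cruzi · Doses – single 50 nL compound addition per well in DMSO · Reagent – 5000 T. cruzi trypomastigotes/well · Medium – Low-serum DMEM with 2% FBS · Timing – ≥90 h infection period, 3 h prior cell attachment · Evaluation – parasite load inhibition, % · Technique – GalScreen luminescence, 60 min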
Calb FLC: affects C. albicans growth with fluconazole. C. albicans CaCi-2 + fluconazole, Alamar Blue growth, 48 h. growth inhibition, % (no concentration beside the values). 0.57% of 300,000 active;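 active means growth inhibition above about 58% in most replicates, limit read from the data, passing the limit was not always enough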;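 further: all wells also contain fluconazole at 8 µg/ml as a sub-toxic cotreatment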
Beta cell apopt: beta cell apoptosis inhibition. protection from apoptosis, % (concentration not given with the values). INS-1E cytokine-induced death, ATP luminescence, 48 h; percent of positive-control rescue, neutral wells zero. 0.8% of 300,000 active;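 active means Every replicate reaches about 75%, or at least half do and their mean reaches it too, limit read from the data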;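 further: higher means more ATP so stronger rescue from cytokine killing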
TAG inh: triacylglycerol accumulation inhibition; H9c2 cells, Nile Red lipid (TAG) fluorescence; cells loaded with 200 µM oleic acid; inhibition, % at 12.5 µM; 0.66% of 230,000 active; AID 651582;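 active means pattern-corrected inhibition of lipid staining of at least 50% with the nuclear-stain viability signal not falling by more than 50%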
CSC inhib: blocks cancer stem cells; cancer stem cell-like cells viability, luminescence; inhibition, % at 7.5 µM; 1.1% of 300,000 active; AID 2717; in the data active means inhibition above about 75%; tested in HMLE shEcad cells
A number is an active result. Only some compounds are listed: those with a hit (about 3.1% of all), similar ones and a draw of the others.

For COc1cccc(C(=O)OC2CCN(C)CC2)c1 the results were Bfl-1 A1 inh inactive, T cruzi inh 70, Calb FLC inactive, Beta cell apopt inactive, TAG inh inactive and CSC inhib inactive.
`Clc1cccc(N/N=C/c2ccncc2)c1` gave Bfl-1 A1 inh inactive, T cruzi inh inactive, Calb FLC 93, Beta cell apopt inactive and CSC inhib inactive.
`CC(C)CC(=O)O/N=C1\C(=O)N(Cc2ccc(Cl)cc2)c2ccc([N+](=O)[O-])cc21` gave Bfl-1 A1 inh inactive, T cruzi inh 58.0, Calb FLC inactive and Beta cell apopt inactive.
Cc1ccc(/C=C/C(=O)Nc2ccc(Oc3ccccc3)cc2)o1 was read as Bfl-1 A1 inh inactive, T cruzi inh inactive, Calb FLC inactive, Beta cell apopt inactive and CSC inhib 88.3.
Screening FC(F)(F)c1cc(CCN2CCNC[C@@H]2CC2CCCCC2)cc(C(F)(F)F)c1 returned Bfl-1 A1 inh inactive, Beta cell apopt inactive and TAG inh 137.5.
O=C(CSc1nc2ccccc2s1)N1N=C(c2cccs2)CC1c1ccc(F)cc1 (stereo unspecified) was read as Bfl-1 A1 inh inactive, T cruzi inh 56, Calb FLC inactive, Beta cell apopt inactive and CSC inhib inactive.
`COc1ccc(C(=O)c2nccc3cc(OC)c(OC)cc23)cc1OC` gave Bfl-1 A1 inh inactive, Beta cell apopt inactive, TAG inh inactive and CSC inhib inactive.
Fc1ccc2c(c1)C(c1ccncc1)=NNC(c1cccnc1)=N2 was read as Bfl-1 A1 inh inactive, T cruzi inh inactive, Calb FLC 81, Beta cell apopt inactive, TAG inh inactive and CSC inhib inactive.
Screening COc1ccc(CNCCc2ccc(Cl)cc2)cc1OCc1ccccc1 returned Bfl-1 A1 inh inconclusive, T cruzi inh 70, Calb FLC inactive, Beta cell apopt inactive, TAG inh inactive and CSC inhib inactive.
`COc1ccc(-c2nc(CN3CCN(Cc4cccc(F)c4)CC3)c(C)o2)cc1` gave Bfl-1 A1 inh inactive, T cruzi inh inactive, Calb FLC inactive, Beta cell apopt inactive and CSC inhib inactive.
COCCn1c(=NC(=O)c2cc(-c3cccs3)nc3ccccc23)sc2cc(S(N)(=O)=O)ccc21 was read as Bfl-1 A1 inh inactive, T cruzi inh 67, Calb FLC inactive, Beta cell apopt inactive and CSC inhib inactive.
O=C(Nc1ccccc1)c1nc[nH]c1C(=O)NCCCNC(=O)c1[nH]cnc1C(=O)Nc1ccccc1 was read as Bfl-1 A1 inh inactive, Beta cell apopt inactive, TAG inh inactive and CSC inhib inactive.
`Cc1cc(C)nc(SCc2ccc(C(=O)N/N=C/c3ccncc3)cc2)n1` gave Bfl-1 A1 inh inactive, T cruzi inh inactive, Calb FLC inactive, Beta cell apopt inactive, TAG inh inactive and CSC inhib inactive.
For COc1cc(/C=C2\SC(N3CCC(C)CC3)=NC2=O)ccc1O the results were Bfl-1 A1 inh inactive, T cruzi inh inactive, Calb FLC inactive, Beta cell apopt inactive and CSC inhib inactive.
For CCCN(CC(=O)Nc1ccccc1C)C(=O)Cc1c(C)nc2ccccc2c1C the results were Bfl-1 A1 inh inactive, Beta cell apopt inactive and TAG inh inactive.
Cc1c(C(=O)Nc2ccccc2F)sc2ncn(CC(=O)N3CCCCC3)c(=O)c12 was read as Bfl-1 A1 inh inactive, T cruzi inh inactive, Calb FLC inactive, Beta cell apopt inactive and CSC inhib inactive.
CC(C)c1cc(C(=O)Nc2ccc3c(c2)OCO3)no1 was read as Bfl-1 A1 inh inactive, T cruzi inh inactive, Calb FLC inactive, Beta cell apopt inactive, TAG inh inactive and CSC inhib inactive.
For COc1ccc(NC(=O)c2cc3ccc(O)cc3o/c2=N\O)cc1 the results were Bfl-1 A1 inh inactive, T cruzi inh inactive, Calb FLC inactive and CSC inhib 75.4.
For Nc1ccccc1SCC(=O)Nc1nc(-c2ccccc2)cs1 the results were Bfl-1 A1 inh inactive, T cruzi inh inactive, Calb FLC inactive, Beta cell apopt inactive, TAG inh inactive and CSC inhib 127.
CN1CCc2c(sc(NC(=O)c3ccc4ccccc4c3)c2C(N)=O)C1 was read as Bfl-1 A1 inh inactive, T cruzi inh 55, Beta cell apopt inactive, TAG inh inactive and CSC inhib inactive.

From PubChem BioAssay
